What was measured:
Type in all cases: functional
CCRF-CEM = assay: Growth inhibition of human CCRF-CEM cells at 10 uM after 48 hrs by SRB assay relative to control; settings: read-out: GI
Procedure, shortened: (§1)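 Screened at the National Cancer Institute by the standard NCI protocol using the sulforhodamine B assay, which measures cellular protein. Single dose of 10 µM. Result is percent growth inhibition; values above 100% mean cell number fell below the initial population. Values are the average of duplicates.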

HL-60(TB) = assay: Growth inhibition of human HL-60(TB) cells at 10 uM after 48 hrs by SRB assay relative to control; settings: HL-60, 48 h, read-out: GI
Procedure, shortened: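 Run at NCI under its standard single-dose protocol against a leukemia cell panel. Cells were exposed to 10 µM; growth was read by sulforhodamine B staining of cellular protein and expressed as % growth inhibition versus untreated control. Values above 100% mean the cell population fell below the starting count (cytocidal). Each value is the average of duplicates.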

K562 = assay: Growth inhibition of human K562 cells at 10 uM after 48 hrs by SRB assay relative to control; settings: K562, 48 h, read-out: GI; procedure, shortened: as §1
RPMI-8226 = assay: Growth inhibition of human RPMI8226 cells at 10 uM after 48 hrs by SRB assay relative to control; settings: RPMI-8226, 48 h, read-out: GI; procedure, shortened: as §1
HOP-62 = assay: Growth inhibition of human HOP62 cells at 10 uM after 48 hrs by SRB assay relative to control; settings: HOP-62, 48 h, read-out: GI; procedure, shortened: as §1
HOP-92 = assay: Growth inhibition of human HOP92 cells at 10 uM after 48 hrs by SRB assay relative to control; settings: HOP-92, 48 h, read-out: GI; procedure, shortened: as §1
NCI-H23 = assay: Growth inhibition of human NCI-H23 cells at 10 uM after 48 hrs by SRB assay relative to control; settings: NCI-H23, 48 h, read-out: GI; procedure, shortened: as §1
NCI-H322M = assay: Growth inhibition of human NCI-H322M cells at 10 uM after 48 hrs by SRB assay relative to control; settings: read-out: GI; procedure, shortened: as §1
COLO 205 = assay: Growth inhibition of human COLO205 cells at 10 uM after 48 hrs by SRB assay relative to control; settings: COLO 205, 48 h, read-out: GI; procedure, shortened: as §1
HCC 2998 = assay: Growth inhibition of human HCC2998 cells at 10 uM after 48 hrs by SRB assay relative to control; settings: HCC 2998, 48 h, read-out: GI; procedure, shortened: as §1
HCT-116 = assay: Growth inhibition of human HCT116 cells at 10 uM after 48 hrs by SRB assay relative to control; settings: HCT-116, 48 h, read-out: GI; procedure, shortened: as §1
HT-29 = assay: Growth inhibition of human HT-29 cells at 10 uM after 48 hrs by SRB assay relative to control; settings: HT-29, 48 h, read-out: GI; procedure, shortened: as §1
SF-295 = assay: Growth inhibition of human SF295 cells at 10 uM after 48 hrs by SRB assay relative to control; settings: SF-295, 48 h, read-out: GI; procedure, shortened: as §1
SF-539 = assay: Growth inhibition of human SF539 cells at 10 uM after 48 hrs by SRB assay relative to control; settings: SF-539, 48 h, read-out: GI; procedure, shortened: as §1
SNB-19 = assay: Growth inhibition of human SNB19 cells at 10 uM after 48 hrs by SRB assay relative to control; settings: SNB-19, 48 h, read-out: GI
Procedure, shortened: (§2)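 NCI screen against its human cancer cell line panel by the standard NCI protocol, SRB protein stain. Single dose of 10 μM. Percent growth inhibition versus control; values above 100% mean the cell population fell below the starting number. Each value is the mean of duplicates.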

SNB-75 = assay: Growth inhibition of human SNB75 cells at 10 uM after 48 hrs by SRB assay relative to control; settings: SNB-75, 48 h, read-out: GI; procedure, shortened: as §2
U-251 = assay: Growth inhibition of human U251 cells at 10 uM after 48 hrs by SRB assay relative to control; settings: U-251, 48 h, read-out: GI; procedure, shortened: as §2
Malme-3M = assay: Growth inhibition of human MALME-3M cells at 10 uM after 48 hrs by SRB assay relative to control; settings: read-out: GI; procedure, shortened: as §1
MDA-MB-435 = assay: Growth inhibition of human MDA-MB-435 cells at 10 uM after 48 hrs by SRB assay relative to control; settings: MDA-MB-435, 48 h, read-out: GI; procedure, shortened: as §1
SK-MEL-28 = assay: Growth inhibition of human SK-MEL-28 cells at 10 uM after 48 hrs by SRB assay relative to control; settings: SK-MEL-28, 48 h, read-out: GI; procedure, shortened: as §1
SK-MEL-5 = assay: Growth inhibition of human SK-MEL-5 cells at 10 uM after 48 hrs by SRB assay relative to control; settings: SK-MEL-5, 48 h, read-out: GI; procedure, shortened: as §1
UACC-257 = assay: Growth inhibition of human UACC257 cells at 10 uM after 48 hrs by SRB assay relative to control; settings: UACC-257, 48 h, read-out: GI; procedure, shortened: as §2
UACC-62 = assay: Growth inhibition of human UACC62 cells at 10 uM after 48 hrs by SRB assay relative to control; settings: UACC-62, 48 h, read-out: GI; procedure, shortened: as §2
IGROV-1 = assay: Growth inhibition of human IGROV1 cells at 10 uM after 48 hrs by SRB assay relative to control; settings: IGROV-1, 48 h, read-out: GI; procedure, shortened: as §1
OVCAR-3 = assay: Growth inhibition of human OVCAR3 cells at 10 uM after 48 hrs by SRB assay relative to control; settings: OVCAR-3, 48 h, read-out: GI; procedure, shortened: as §1
OVCAR-4 = assay: Growth inhibition of human OVCAR4 cells at 10 uM after 48 hrs by SRB assay relative to control; settings: OVCAR-4, 48 h, read-out: GI; procedure, shortened: as §1
NCI/ADR-RES = assay: Growth inhibition of human NCI/ADR-RES cells at 10 uM after 48 hrs by SRB assay relative to control; settings: read-out: GI; procedure, shortened: as §1
CAKI-1 = assay: Growth inhibition of human Caki1 cells at 10 uM after 48 hrs by SRB assay relative to control; settings: CAKI-1, 48 h, read-out: GI; procedure, shortened: as §1
SN12C = assay: Growth inhibition of human SN12C cells at 10 uM after 48 hrs by SRB assay relative to control; settings: read-out: GI; procedure, shortened: as §1
UO-31 = assay: Growth inhibition of human UO31 cells at 10 uM after 48 hrs by SRB assay relative to control; settings: UO-31, 48 h, read-out: GI; procedure, shortened: as §2
DU-145 = assay: Growth inhibition of human DU145 cells at 10 uM after 48 hrs by SRB assay relative to control; settings: DU-145, 48 h, read-out: GI; procedure, shortened: as §1
MCF7 = assay: Growth inhibition of human MCF7 cells at 10 uM after 48 hrs by SRB assay relative to control; settings: MCF7, 48 h, read-out: GI; procedure, shortened: as §1
Hs-578T = assay: Growth inhibition of human Hs 578T cells at 10 uM after 48 hrs by SRB assay relative to control; settings: read-out: GI; procedure, shortened: as §1

| SMILES | inhibition of growth at 10 µM (CCRF-CEM) | inhibition of growth at 10 µM (HL-60(TB)) | inhibition of growth at 10 µM (K562) | inhibition of growth at 10 µM (RPMI-8226) | inhibition of growth at 10 µM (HOP-62) | inhibition of growth at 10 µM (HOP-92) | inhibition of growth at 10 µM (NCI-H23) | inhibition of growth at 10 µM (NCI-H322M) | inhibition of growth at 10 µM (COLO 205) | inhibition of growth at 10 µM (HCC 2998) | inhibition of growth at 10 µM (HCT-116) | inhibition of growth at 10 µM (HT-29) | inhibition of growth at 10 µM (SF-295) | inhibition of growth at 10 µM (SF-539) | inhibition of growth at 10 µM (SNB-19) | inhibition of growth at 10 µM (SNB-75) | inhibition of growth at 10 µM (U-251) | inhibition of growth at 10 µM (Malme-3M) | inhibition of growth at 10 µM (MDA-MB-435) | inhibition of growth at 10 µM (SK-MEL-28) | other results |
| --- | --- | --- | --- | --- | --- | --- | --- | --- | --- | --- | --- | --- | --- | --- | --- | --- | --- | --- | --- | --- | --- |
| COc1cc2oc(-c3cccc(C(=O)Nc4ccc5c(c4)OCO5)c3)cc(=O)c2c(OC)c1OC | 36.6% | 30.3% | 25.8% | 79.1% | 26.6% | 21.9% | 10.3% | 22.6% | 24.4% | 2.03% | 27.3% | 17.2% | 2.37% | 14.7% | 5.13% | -1.27% | 9.36% | 1.22% | 4.94% | 20.4% | inhibition of growth at 10 µM (SK-MEL-5): 47.2%; inhibition of growth at 10 µM (UACC-257): 5.96%; inhibition of growth at 10 µM (UACC-62): 19.1%; inhibition of growth at 10 µM (IGROV-1): 39.8%; inhibition of growth at 10 µM (OVCAR-3): 12.7%; inhibition of growth at 10 µM (OVCAR-4): 3.72%; inhibition of growth at 10 µM (NCI/ADR-RES): 35.1%; inhibition of growth at 10 µM (CAKI-1): 27.9%; inhibition of growth at 10 µM (SN12C): 30.8%; inhibition of growth at 10 µM (UO-31): 41%; inhibition of growth at 10 µM (DU-145): 18.7%; inhibition of growth at 10 µM (MCF7): 17.9%; inhibition of growth at 10 µM (Hs-578T): 14% |
| COc1cccc(C(=O)Nc2cccc(-c3cc(=O)c4c(O)c(OC)c(OC)cc4o3)c2)c1 | 50.5% | 19.5% | 69.2% | 74.2% | 37.1% | 31.2% | 32.6% | 30.9% | 5.46% | 11.8% | 44.5% | 27.9% | 33.1% | 22.9% | 16.6% | 13.1% | 28.4% | 29.5% | 33.6% | 22.5% | inhibition of growth at 10 µM (SK-MEL-5): 48.9%; inhibition of growth at 10 µM (UACC-257): 25.9%; inhibition of growth at 10 µM (UACC-62): 39.1%; inhibition of growth at 10 µM (IGROV-1): 25.7%; inhibition of growth at 10 µM (OVCAR-3): 34.1%; inhibition of growth at 10 µM (OVCAR-4): 33.4%; inhibition of growth at 10 µM (NCI/ADR-RES): 43.7%; inhibition of growth at 10 µM (CAKI-1): 23.8%; inhibition of growth at 10 µM (SN12C): 34.9%; inhibition of growth at 10 µM (UO-31): 52.9%; inhibition of growth at 10 µM (DU-145): 36.7%; inhibition of growth at 10 µM (MCF7): 34.9%; inhibition of growth at 10 µM (Hs-578T): 34.1% |
